According to ChEMBL document CHEMBL2321660, “Synthesis, characterization, and photoinduced antibacterial activity of porphyrin-type photosensitizers conjugated to the antimicrobial peptide apidaecin 1b” (J Med Chem, 2013):
The source made the active and inactive calls. No cut-off for these calls is given here. Residues, ends and D or L forms follow the SMILES beside them. *: point of attachment. Benzoyl(4-TriPhPorphyrinyl) = O=C(c1ccc(-c2c3nc(c(-c4ccccc4)c4ccc([nH]4)c(-c4ccccc4)c4nc(c(-c5ccccc5)c5ccc2[nH]5)C=C4)C=C3)cc1)*

Key:
[1] = system: Staphylococcus aureus; experiment: Antibacterial activity against methicillin-resistant Staphylococcus aureus ATCC BAA-44 assessed as cell death at 0.5 uM incubated for 15 to 120 mins in dark followed by blue light illumination; assay type: functional, organism-based
Outline: (§1)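 Stationary-phase bacteria grown overnight in BHI at 37 °C, washed twice and resuspended in PBS pH 7.3 at ~2 × 10⁷ cells/mL. Dark incubation with PS at rt, unbound PS left in. Blue light (390−460 nm) at 15.2 mW/cm², 13.5 J/cm². Survivors counted as cfu from serial 10-fold dilutions plated in duplicate on BHI agar, 37 °C overnight. Dark, light-only and untreated controls.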

[2] = system: Escherichia coli; experiment: Antibacterial activity against Escherichia coli ATCC 25922 assessed as cell death at 10 uM incubated for 15 to 120 mins in dark followed by blue light illumination post compound washout; assay type: functional, organism-based
Outline: (§2)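 Dark incubation with PS at rt, then illumination either directly or after three PBS washes (10000g, 5 min). Survival by 10-fold serial dilution, duplicate plating on BHI agar, overnight colony count at 37 °C; dark, light-only and peptide-only controls.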

[3] = system: Escherichia coli; experiment: Antibacterial activity against Escherichia coli ATCC 25922 assessed as cell death at 1.5 to 15 uM incubated for 60 mins in dark followed by blue light illumination post compound washout; assay type: functional, organism-based; outline: as §2
[4] = system: Staphylococcus aureus; experiment: Drug uptake in methicillin-resistant Staphylococcus aureus ATCC BAA-44 at 1.5 uM incubated for 60 mins in dark followed by flow cytometry; assay type: ADME, organism-based; settings: in vivo, 1 h
Outline: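 Cells treated as for photoinactivation: 60 min dark incubation with PS, unwashed or after three PBS washings. Analysed by flow cytometry for cell-associated red fluorescence instead of being illuminated.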

[5] = system: Staphylococcus aureus; experiment: Antibacterial activity against methicillin-resistant Staphylococcus aureus ATCC BAA-44 assessed as cell death at 0.5 uM incubated for 15 to 120 mins in dark followed by blue light illumination post compound washout; assay type: functional, organism-based
Outline: (§3)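 Overnight BHI-grown stationary-phase bacteria in PBS pH 7.3 at ~2 × 10⁷ cells/mL, dark-incubated with PS at rt. Then centrifuged at 10000g for 5 min and washed three times in PBS before blue light (390−460 nm, 15.2 mW/cm², 13.5 J/cm²). Survival measured as cfu from serial dilutions plated in duplicate on BHI agar.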

[6] = system: Staphylococcus aureus; experiment: Antibacterial activity against methicillin-resistant Staphylococcus aureus ATCC BAA-44 assessed as cell death at 0.5 uM incubated for 60 mins in dark followed by blue light illumination post compound washout; assay type: functional, organism-based; outline: as §3
[7] = system: Staphylococcus aureus; experiment: Antibacterial activity against methicillin-resistant Staphylococcus aureus ATCC BAA-44 assessed as log reduction in cell survival at 0.5 uM incubated for 60 mins in dark followed by blue light illumination; assay type: functional; outline: as §1
[8] = system: Escherichia coli; experiment: Antibacterial activity against Escherichia coli ATCC 25922 assessed as cell death after 60 mins in dark followed by blue light illumination; assay type: functional, organism-based; outline: as §2
[9] = system: Escherichia coli; experiment: Antibacterial activity against Escherichia coli ATCC 25922 assessed as cell death at 10 uM incubated for 15 to 120 mins in dark followed by blue light illumination; assay type: functional, organism-based; outline: as §2
[10] = system: Escherichia coli; experiment: Antibacterial activity against Escherichia coli ATCC 25922 assessed as cell death at 15 uM incubated for 60 mins in dark followed by blue light illumination relative to control; assay type: functional; outline: as §1
[11] = system: Escherichia coli; experiment: Drug uptake in Escherichia coli ATCC 25922 at 5 uM incubated for 60 mins in dark followed by flow cytometry; assay type: ADME, organism-based; settings: in vivo, 1 h
Outline: (§4)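 Bacterial suspensions treated as for photoinactivation (5 μM, 60 min dark incubation at rt, either unwashed or washed three times with PBS) and then analysed for cell-associated red fluorescence by flow cytometry instead of being illuminated.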

[12] = system: Staphylococcus aureus; experiment: Antibacterial activity against methicillin-resistant Staphylococcus aureus ATCC BAA-44 assessed as cell death at 1.5 to 15 uM incubated for 60 mins in dark followed by red light illumination; assay type: functional, organism-based
Outline: (§5)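 Cells incubated with PS in the dark at rt in PBS pH 7.3 (~2 × 10⁷ cells/mL), unbound PS not removed. Red light (600−750 nm) delivered from above at 40 mW/cm², total 36 J/cm². Viability read as cfu after 10-fold serial dilution, duplicate plating on BHI agar, overnight at 37 °C.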

[13] = system: Staphylococcus aureus; experiment: Antibacterial activity against methicillin-resistant Staphylococcus aureus ATCC BAA-44 assessed as cell death at 10 uM incubated for 15 to 120 mins in dark followed by red light illumination post compound washout; assay type: functional, organism-based
Outline: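 After dark incubation with PS in PBS at rt, cells pelleted at 10000g for 5 min and washed three times with PBS. Red light (600−750 nm, 40 mW/cm², 36 J/cm²). Surviving cfu counted on BHI agar plated in duplicate.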

[14] = system: Escherichia coli; experiment: Antibacterial activity against Escherichia coli ATCC 25922 assessed as cell death after 60 mins in dark followed by red light illumination; assay type: functional, organism-based; outline: as §2
[15] = system: Staphylococcus aureus; experiment: Antibacterial activity against methicillin-resistant Staphylococcus aureus ATCC BAA-44 assessed as cell death at 10 uM incubated for 15 to 120 mins in dark followed by red light illumination; assay type: functional, organism-based; outline: as §5
[16] = system: Escherichia coli; experiment: Drug uptake in Escherichia coli ATCC 25922 at 5 uM incubated for 60 mins in dark followed by flow cytometry post compound washout; assay type: ADME, organism-based; settings: in vivo, 1 h; outline: as §4
[17] = system: Staphylococcus aureus; experiment: Antibacterial activity against methicillin-resistant Staphylococcus aureus ATCC BAA-44 assessed as cell death at 50 to 500 nM incubated for 60 mins in dark followed by blue light illumination post compound washout; assay type: functional, organism-based; outline: as §3
[18] = system: Staphylococcus aureus; experiment: Antibacterial activity against methicillin-resistant Staphylococcus aureus ATCC BAA-44 assessed as cell death at 10 nM incubated for 15 to 120 mins in dark followed by blue light illumination post compound washout; assay type: functional, organism-based; outline: as §3
[19] = system: Staphylococcus aureus; experiment: Antibacterial activity against methicillin-resistant Staphylococcus aureus ATCC BAA-44 assessed as cell death at 10 nM incubated for 15 to 120 mins in dark followed by blue light illumination; assay type: functional, organism-based; outline: as §1
[20] = system: Staphylococcus aureus; experiment: Antibacterial activity against methicillin-resistant Staphylococcus aureus ATCC BAA-44 assessed as cell death at 0.5 uM incubated for 60 mins in dark followed by blue light illumination; assay type: functional, organism-based; outline: as §1
[21] = system: Staphylococcus aureus; experiment: Antibacterial activity against methicillin-resistant Staphylococcus aureus ATCC BAA-44 assessed as cell death at 50 to 500 nM incubated for 60 mins in dark followed by blue light illumination; assay type: functional, organism-based; outline: as §1
[22] = system: Escherichia coli; experiment: Antibacterial activity against Escherichia coli ATCC 25922 assessed as cell death at 5 uM incubated for 15 to 120 mins in dark followed by blue light illumination post compound washout; assay type: functional, organism-based; outline: as §3
[23] = system: Escherichia coli; experiment: Antibacterial activity against Escherichia coli ATCC 25922 assessed as cell death at 5 uM incubated for 15 to 120 mins in dark followed by blue light illumination; assay type: functional, organism-based; outline: as §1
[24] = system: Escherichia coli; experiment: Antibacterial activity against Escherichia coli ATCC 25922 assessed as log reduction at 10 uM incubated for 60 mins in dark followed by blue light illumination post compound washout relative to control; assay type: functional, organism-based; outline: as §3
[25] = system: Escherichia coli; experiment: Antibacterial activity against Escherichia coli ATCC 25922 assessed as cell death at 5 to 10 uM incubated for 60 mins in dark followed by blue light illumination; assay type: functional, organism-based; outline: as §1
[26] = system: Escherichia coli; experiment: Antibacterial activity against Escherichia coli ATCC 25922 assessed as cell death at 10 uM incubated for 60 mins in dark followed by blue light illumination post compound washout; assay type: functional, organism-based; outline: as §2

CC(C)C[C@H](NC(=O)[C@H](CCCNC(=N)N)NC(=O)[C@@H]1CCCN1C(=O)[C@H](Cc1cnc[nH]1)NC(=O)[C@@H]1CCCN1C(=O)[C@@H]1CCCN1C(=O)[C@H](CCCNC(=N)N)NC(=O)[C@@H]1CCCN1C(=O)CNC(=O)c1ccc(-c2c3nc(c(-c4ccccc4)c4ccc([nH]4)c(-c4ccccc4)c4nc(c(-c5ccccc5)c5ccc2[nH]5)C=C4)C=C3)cc1)C(=O)O ({Benzoyl(4-TriPhPorphyrinyl)}-GPRPPHPRL-OH)
Activity [1]: Active
Activity [2]: Active
Activity [3]: Active
Drug uptake [4]: Active
Activity [5]: Active
Activity [6]: Active
FC [7]: 3
Activity [8]: Dose-dependent effect
Activity [9]: Active
fold change (FC) [10]: 4
Drug uptake [11]: Active

COC(=O)CCCC(=O)Nc1cc2[nH]c(cc2-c2ccccc2)c2nc(ccc3[nH]c(cc3-c3ccccc3)c3nc1C(c1ccccc1)=C3)C(c1ccccc1)=C2
Activity [12]: Active
Activity [13]: Active
Activity [14]: inactive
Activity [15]: Active

O=C(O)c1ccc(-c2c3nc(c(-c4ccccc4)c4ccc([nH]4)c(-c4ccccc4)c4nc(c(-c5ccccc5)c5ccc2[nH]5)C=C4)C=C3)cc1
Drug uptake [4]: Active
Drug uptake [16]: Not Active
Activity [8]: inactive
Activity [17]: Active
Activity [18]: Active
Activity [19]: Active
Drug uptake [11]: Not Active
Activity [20]: Active
Activity [21]: Active

C[n+]1ccc(-c2c3nc(c(-c4cc[n+](C)cc4)c4ccc([nH]4)c(-c4ccc(C(=O)O)cc4)c4ccc([nH]4)c(-c4cc[n+](C)cc4)c4nc2C=C4)C=C3)cc1
Activity [1]: Active
Activity [3]: Active
Drug uptake [4]: Not Active
Activity [5]: Active
Activity [22]: Active
Activity [8]: Dose-dependent effect
Activity [17]: inactive
Activity [23]: Active
Activity [24]: inactive
Drug uptake [11]: Not Active
Activity [20]: Active
Activity [21]: Active
Activity [25]: Active

CC[C@H](C)[C@H](NC(=O)[C@H](Cc1ccc(O)cc1)NC(=O)[C@@H](NC(=O)[C@@H]1CCCN1C(=O)[C@H](CCCNC(=N)N)NC(=O)[C@H](CC(N)=O)NC(=O)[C@H](CC(N)=O)NC(=O)CNC(=O)c1ccc(-c2c3nc(c(-c4ccccc4)c4ccc([nH]4)c(-c4ccccc4)c4nc(c(-c5ccccc5)c5ccc2[nH]5)C=C4)C=C3)cc1)C(C)C)C(=O)N1CCC[C@H]1C(=O)N[C@@H](CCC(N)=O)C(=O)N1CCC[C@H]1C(=O)N[C@@H](CCCNC(=N)N)C(=O)N1CCC[C@H]1C(=O)N1CCC[C@H]1C(=O)N[C@@H](Cc1cnc[nH]1)C(=O)N1CCC[C@H]1C(=O)N[C@@H](CCCNC(=N)N)C(=O)N[C@@H](CC(C)C)C(=O)O ({Benzoyl(4-TriPhPorphyrinyl)}-GNNRPVYIPQPRPPHPRL-OH)
Activity [1]: Active
Activity [2]: Active
Activity [3]: Active
Drug uptake [4]: Active
Activity [26]: Active
Activity [5]: Active
Activity [6]: Active
FC [7]: 3
Activity [8]: Dose-dependent effect
Activity [9]: Active
fold change (FC) [10]: 4
Drug uptake [11]: Active
